Among the data in ChEMBL document CHEMBL1137696, “Preparation and in vitro evaluation of benzylsulfanyl benzoxazole derivatives as potential antituberculosis agents” (2009) are MIC values, retold here.

In brackets after ≈: the same amount, converted by molar mass.

The term MIC denotes the least concentration at which growth counts as inhibited. The low end stands for inhibition by little substance, the high end for a need for much substance.

What all share (format): functional
For assay [1], the system named is Mycobacterium tuberculosis. Description: Antimycobacterial activity against isoniazid and streptomycin-resistant Mycobacterium tuberculosis 4166/04 after 21 days by micromethod. As to conditions: 4166/04, 504 h. Put shortly:
(§1)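 MIC by micromethod in Šula semisynthetic medium. Compounds added as DMSO solutions at 1000, 500, 250, 125, 62, 32, 16, 8, 4 and 2 µmol/L. Incubated at 37 °C and read at 14 and 21 days. MIC taken as the lowest concentration that inhibited mycobacterial growth, expressed in µmol/L. INH run as standard. Strains from CNCTC.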

In assay [2] the test system is Mycobacterium tuberculosis. Description: Antimycobacterial activity against multidrug-resistant Mycobacterium tuberculosis 7357/98 after 14 days by micromethod. As to conditions: 7357/98, 336 h. A digest of the protocol: as §1
The test system of assay [3] is Mycobacterium tuberculosis. Description: Antimycobacterial activity against multidrug-resistant Mycobacterium tuberculosis 550/04 after 21 days by micromethod. To be noted: 550/04, 504 h. A digest of the protocol:
as §1

Assay [4] concerns Mycobacterium tuberculosis. The experiment in a line: Antimycobacterial activity against multidrug-resistant Mycobacterium tuberculosis 4977/03 after 21 days by micromethod. To be noted: 4977/03, 504 h. Put shortly:
as §1

The subject of assay [5] is Mycobacterium tuberculosis. The experiment in a line: Antimycobacterial activity against multidrug-resistant Mycobacterium tuberculosis 4977/03 after 14 days by micromethod. To be noted: 4977/03, 336 h. Put shortly: as §1
Assay [6] concerns Mycobacterium tuberculosis. Description: Antimycobacterial activity against isoniazid and streptomycin-resistant Mycobacterium tuberculosis 4166/04 after 14 days by micromethod. As to conditions: 4166/04, 336 h. A digest of the protocol: as §1
In assay [7] the test system is Mycobacterium tuberculosis. The experiment in a line: Antimycobacterial activity against multidrug-resistant Mycobacterium tuberculosis 7357/98 after 21 days by micromethod. To be noted: 7357/98, 504 h. Put shortly: as §1
Assay [8] concerns Mycobacterium tuberculosis. Description: Antimycobacterial activity against multidrug-resistant Mycobacterium tuberculosis 550/04 after 14 days by micromethod. To be noted: 550/04, 336 h. A digest of the protocol: as §1

Consider `O=[N+]([O-])c1cc(CSc2nc3ccccc3o2)cc([N+](=O)[O-])c1`, for which the MIC in assay [1] is 4 µM (≈ 1.33 µg/mL); in assay [2] it was 4 µM (≈ 1.33 µg/mL); in assay [3], 4 µM (≈ 1.33 µg/mL); in assay [4], 2 µM (≈ 0.663 µg/mL); in assay [5], 2 µM (≈ 0.663 µg/mL); in assay [6], 2 µM (≈ 0.663 µg/mL). Also, the MIC in assay [7] is 4 µM (≈ 1.33 µg/mL); in assay [8], 2 µM (≈ 0.663 µg/mL).

As for `NC(=S)c1ccc(CSc2nc3ccccc3o2)cc1`, the MIC came out at 16 µM (≈ 4.81 µg/mL) in assay [1]; 32 µM (≈ 9.61 µg/mL) in assay [2]; 16 µM (≈ 4.81 µg/mL) in assay [3]; 32 µM (≈ 9.61 µg/mL) in assay [4]; 32 µM (≈ 9.61 µg/mL) in assay [5]; 8 µM (≈ 2.4 µg/mL) in assay [6]. Also, the MIC stood at 32 µM (≈ 9.61 µg/mL) in assay [7] and 8 µM (≈ 2.4 µg/mL) in assay [8].
